Experimental data: ChEMBL document CHEMBL5257040, “Discovery of VU2957 (Valiglurax): An mGlu4 Positive Allosteric Modulator Evaluated as a Preclinical Candidate for the Treatment of Parkinson's Disease” (ACS Med Chem Lett, 2019); call rule not given here

Columns and labels:
[1] = AUC in Sprague-Dawley rat at 30 mg/kg, po administered as spray-dried dispersion formulation and measured after 24 hrs by LC-MS/MS analysis; format: ADME, organism-based; parameters: dose 30 mg/kg, time 24 hrs, route po; settings: in vivo
Procedure, shortened: (§1)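 Rats were dosed orally at 3, 10 and 30 mg/kg with a spray-dried dispersion of the free base and HPMCP-HP55 polymer (25%/75%), in 30% Dexolve. Total plasma Cmax and AUC were measured, N = 3.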

[2] = AUC in Sprague-Dawley rat at 10 mg/kg, po administered as spray-dried dispersion formulation and measured after 24 hrs by LC-MS/MS analysis; format: ADME, organism-based; parameters: dose 10 mg/kg, time 24 hrs, route po; settings: in vivo; procedure, shortened: as §1
[3] = Cmax in Sprague-Dawley rat at 10 mg/kg, po administered as spray-dried dispersion formulation and measured after 24 hrs by LC-MS/MS analysis; format: ADME, organism-based; parameters: dose 10 mg/kg, time 24 hrs, route po; settings: in vivo; procedure, shortened: as §1
[4] = Drug uptake in plasma of haloperidol-induced catalepsy Sprague-Dawley rat model at 0.3 to 30 mg/kg,po; format: ADME, organism-based; settings: in vivo, dose 0.3-30 mg/kg
Procedure, shortened: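 Rats were given haloperidol 1.5 mg/kg i.p. to induce catalepsy and dosed orally at 0.3–30 mg/kg, N = 8–10 per group. Total plasma and CSF concentrations were measured alongside the catalepsy read-out. Satellite rats were used for PK in the time-course study.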

[5] = tested on: Rattus norvegicus; assay: Reversal of haloperidol-induced catalepsy Sprague-Dawley rat model assessed as minimum effective dose administered orally; format: functional; settings: route po, read-out: MED
Procedure, shortened: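 Sprague-Dawley rats received haloperidol 1.5 mg/kg i.p. to induce catalepsy, with the compound dosed orally at 0.3–30 mg/kg. Groups were 8–10 rats and compared with vehicle + haloperidol (p < 0.05). MED = lowest oral dose giving significant reversal.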

[6] = Oral bioavailability in Beagle dog at 3 mg/kg and measured upto 24 hrs by LC-MS/MS analysis; format: ADME, organism-based, Canis lupus familiaris; settings: in vivo
Procedure, shortened: (§2)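 Single-dose iv and oral PK in separate arms: mouse 1 mg/kg iv / 3 mg/kg po, SD rat 0.2/3, beagle 0.5/3, cynomolgus 0.2/3 mg/kg. Plasma parameters (Vss, Tmax, F) are means of two to three animals per species.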

[7] = Clearance in Beagle dog plasma at 0.5 mg/kg, iv and measured upto 24 hrs by LC-MS/MS analysis; format: ADME, organism-based, Canis lupus familiaris
Procedure, shortened: (§3)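 Single intravenous doses: mouse 1 mg/kg, SD rat 0.2 mg/kg, beagle dog 0.5 mg/kg, cynomolgus monkey 0.2 mg/kg. Plasma clearance, Vss and elimination half-life came from the plasma profiles. Values are means of two to three animals.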

[8] = Oral bioavailability in Sprague-Dawley rat at 3 mg/kg and measured upto 24 hrs by LC-MS/MS analysis; format: ADME, organism-based; settings: in vivo; procedure, shortened: as §2
[9] = Cmax in Sprague-Dawley rat at 3 mg/kg, po and measured upto 24 hrs by LC-MS/MS analysis; format: ADME, organism-based; parameters: time < 24 hrs, dose 3 mg/kg, route po; settings: in vivo
Procedure, shortened: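 Single oral 3 mg/kg dose in mouse, SD rat, beagle and cyno. Cmax is the peak total plasma concentration. Values are means of two to three animals.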

[10] = Elimination half life in Sprague-Dawley rat at 0.2 mg/kg, iv and measured upto 24 hrs by LC-MS/MS analysis; format: ADME, organism-based; settings: in vivo, read-out: beta t1/2 (converted); procedure, shortened: as §3
[11] = Unbound brain-to-plasma concentration ratio in CD-1 mouse at 1 mg/kg,iv and measured upto 24 hrs by LC-MS/MS analysis; format: ADME, organism-based; settings: read-out: K(p,uu,brain)
[12] = Brain to plasma permeability coefficient, Kp in CD-1 mouse plasma at 1 mg/kg,iv and measured upto 24 hrs by LC-MS/MS analysis; format: ADME, organism-based
Procedure, shortened: (§4)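 Total brain to total plasma partition coefficient (Kp) measured in mouse, SD rat and cynomolgus monkey. The unbound ratio (Kp,uu) was corrected with brain homogenate binding. Values are means of two to three animals.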

[13] = Oral bioavailability in CD-1 mouse plasma at 3 mg/kg and measured upto 24 hrs by LC-MS/MS analysis; format: ADME, organism-based; procedure, shortened: as §2
[14] = Elimination half life in CD-1 mouse plasma at 1 mg/kg, iv and measured upto 24 hrs by LC-MS/MS analysis; format: ADME, organism-based; settings: read-out: beta t1/2 (converted); procedure, shortened: as §3
[15] = biological target: P-gp (ABCB1) (Homo sapiens, UniProt P08183); assay: Substrate activity at human P-gp assessed as efflux ratio; format: ADME; settings: not told
[16] = Unbound brain-to-plasma concentration ratio in cynomolgus monkey at 0.2 mg/kg, iv and measured upto 1 hrs by LC-MS/MS analysis; format: ADME, organism-based, Macaca fascicularis; settings: read-out: K(p,uu,brain)
[17] = Brain to plasma permeability coefficient, Kp in Sprague-Dawley rat at 0.2 mg/kg, iv and measured upto 24 hrs by LC-MS/MS analysis; format: ADME, organism-based; procedure, shortened: as §4
[18] = biological target: Aryl hydrocarbon receptor (Rattus norvegicus, UniProt P41738); assay: Activation of rat AhR
[19] = biological target: Nuclear receptor subfamily 1 group I member 2 (Homo sapiens, UniProt O75469); assay: Activation of human PXR
[20] = biological target: Aryl hydrocarbon receptor (Homo sapiens, UniProt P35869); assay: Activation of human AhR
[21] = biological target: Cytochrome P450 2C9 (Homo sapiens, UniProt P11712); assay: Inhibition of CYP2C9 in human liver microsomes using […] as substrate preincubated for 15 mins followed by NADPH addition and measured after 8 mins by LC/MS/MS analysis; format: ADME, Microsome
[22] = biological target: Cytochrome P450 2D6 (Homo sapiens, UniProt P10635); assay: Inhibition of CYP2D6 in human liver microsomes using […] as substrate preincubated for 15 mins followed by NADPH addition and measured after 8 mins by LC/MS/MS analysis; format: ADME, Microsome
[23] = Metabolic stability in cynomolgus monkey liver microsomes assessed as intrinsic clearance at 1 uM preincubated for 5 mins followed by NADPH addition and measured for 45 mins by LC/MS/MS analysis; format: ADME, Macaca fascicularis, Microsome; settings: time 50 min, read-out: CLH
[24] = Protein binding in human plasma assessed as fraction unbound incubated for 4 hrs by equilibrium dialysis based LC/MS/MS analysis; format: ADME, cell-free
[25] = Genotoxicity in Salmonella typhimurium […] by Ames test; format: toxicity; settings: salmonella enterica subsp. enterica serovar typhimurium
Procedure, shortened: (§5)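 Ames bacterial reverse mutation test in strains TA98 and […], run with and without S9 metabolic activation.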

[26] = Genotoxicity in Salmonella typhimurium TA98 in presence of S9 fraction by Ames test; format: toxicity, subcellular; settings: salmonella enterica subsp. enterica serovar typhimurium; procedure, shortened: as §5
[27] = biological target: Kir2.1 (Homo sapiens, UniProt Q7Z4S6); assay: Inhibition of Kir2.1 (unknown origin) at 10 uM; format: toxicity
Procedure, shortened: (§6)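 Cardiac ion channel electrophysiology (functional EP) panel, with percent inhibition measured at 10 μM.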

[28] = biological target: Kv1.5 (Homo sapiens, UniProt P22460); assay: Inhibition of Kv1.5 (unknown origin) at 10 uM; format: toxicity; procedure, shortened: as §6
[29] = biological target: Metabotropic glutamate receptor 8 (Rattus norvegicus, UniProt P70579); assay: Positive allosteric modulator activity at rat mGlu8 in human HEK cells co-expressing […] assessed as increase in by thallium flux preincubated for 2.5 mins followed by gluatamate addition by thallium flux assay; format: cell-based
[30] = biological target: Metabotropic glutamate receptor 7 (Rattus norvegicus, UniProt P35400); assay: Positive allosteric modulator activity at rat mGlu7 in human HEK cells co-expressing […] assessed as increase in by thallium flux preincubated for 2.5 mins followed by gluatamate addition by thallium flux assay; format: cell-based
[31] = biological target: Metabotropic glutamate receptor 3 (Rattus norvegicus, UniProt P31422); assay: Positive allosteric modulator activity at rat mGlu3 in human HEK cells co-expressing […] assessed as increase in by thallium flux preincubated for 2.5 mins followed by gluatamate addition by thallium flux assay; format: cell-based
Sequence of Metabotropic glutamate receptor 3 (P31422 whole entry): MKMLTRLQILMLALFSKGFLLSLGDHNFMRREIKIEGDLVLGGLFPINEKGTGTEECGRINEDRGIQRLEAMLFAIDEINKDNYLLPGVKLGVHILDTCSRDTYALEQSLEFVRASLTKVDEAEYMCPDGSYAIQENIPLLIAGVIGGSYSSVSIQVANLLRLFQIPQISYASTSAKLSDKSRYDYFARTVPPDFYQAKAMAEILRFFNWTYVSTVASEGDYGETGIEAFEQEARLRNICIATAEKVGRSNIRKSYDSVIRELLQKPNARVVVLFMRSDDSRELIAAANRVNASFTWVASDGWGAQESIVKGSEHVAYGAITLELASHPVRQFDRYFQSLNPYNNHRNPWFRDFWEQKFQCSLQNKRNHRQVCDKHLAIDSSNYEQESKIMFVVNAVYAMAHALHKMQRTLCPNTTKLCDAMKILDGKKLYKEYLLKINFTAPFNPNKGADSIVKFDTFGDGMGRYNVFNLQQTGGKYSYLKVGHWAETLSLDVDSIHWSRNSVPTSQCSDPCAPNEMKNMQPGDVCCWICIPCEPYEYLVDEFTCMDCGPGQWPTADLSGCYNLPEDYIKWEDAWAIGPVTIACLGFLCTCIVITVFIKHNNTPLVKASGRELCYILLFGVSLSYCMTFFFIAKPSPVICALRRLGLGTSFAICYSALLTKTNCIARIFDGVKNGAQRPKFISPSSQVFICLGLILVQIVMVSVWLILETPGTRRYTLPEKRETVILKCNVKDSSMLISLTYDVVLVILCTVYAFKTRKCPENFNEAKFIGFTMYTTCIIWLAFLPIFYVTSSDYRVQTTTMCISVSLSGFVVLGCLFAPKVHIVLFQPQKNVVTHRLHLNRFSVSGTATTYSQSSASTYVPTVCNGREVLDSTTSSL

Sequence of Cytochrome P450 2C9 (P11712 whole entry): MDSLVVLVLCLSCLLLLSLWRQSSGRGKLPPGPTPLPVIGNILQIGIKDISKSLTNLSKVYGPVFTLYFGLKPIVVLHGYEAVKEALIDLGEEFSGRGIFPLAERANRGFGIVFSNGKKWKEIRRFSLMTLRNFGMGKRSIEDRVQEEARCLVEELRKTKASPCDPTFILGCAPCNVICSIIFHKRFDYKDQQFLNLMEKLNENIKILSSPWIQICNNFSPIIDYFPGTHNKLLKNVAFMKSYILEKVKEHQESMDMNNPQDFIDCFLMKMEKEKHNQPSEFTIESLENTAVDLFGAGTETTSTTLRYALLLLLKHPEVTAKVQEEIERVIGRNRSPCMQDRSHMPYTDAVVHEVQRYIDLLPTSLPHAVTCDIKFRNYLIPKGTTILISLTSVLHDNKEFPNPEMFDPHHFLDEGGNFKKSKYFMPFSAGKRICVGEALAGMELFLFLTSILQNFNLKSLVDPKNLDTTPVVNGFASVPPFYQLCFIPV
Sequence of Kv1.5 (P22460 whole entry): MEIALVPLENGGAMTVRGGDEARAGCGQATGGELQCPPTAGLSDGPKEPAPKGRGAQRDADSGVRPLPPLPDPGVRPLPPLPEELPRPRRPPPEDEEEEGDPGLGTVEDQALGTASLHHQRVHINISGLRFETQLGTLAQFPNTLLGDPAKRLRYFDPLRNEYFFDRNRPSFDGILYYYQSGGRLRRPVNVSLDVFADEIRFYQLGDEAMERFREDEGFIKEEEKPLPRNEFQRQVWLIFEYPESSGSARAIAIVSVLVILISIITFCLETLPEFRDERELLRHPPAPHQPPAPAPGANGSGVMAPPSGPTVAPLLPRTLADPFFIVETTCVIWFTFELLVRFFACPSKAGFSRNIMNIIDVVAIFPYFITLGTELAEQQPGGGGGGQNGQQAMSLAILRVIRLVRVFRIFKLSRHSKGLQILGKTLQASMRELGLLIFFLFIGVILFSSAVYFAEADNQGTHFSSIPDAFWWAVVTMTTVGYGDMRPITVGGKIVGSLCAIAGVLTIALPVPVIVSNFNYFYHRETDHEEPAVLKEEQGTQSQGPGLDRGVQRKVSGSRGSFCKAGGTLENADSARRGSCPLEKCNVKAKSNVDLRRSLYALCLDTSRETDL
Sequence of Aryl hydrocarbon receptor (Rattus norvegicus, UniProt P41738) (P41738 whole entry): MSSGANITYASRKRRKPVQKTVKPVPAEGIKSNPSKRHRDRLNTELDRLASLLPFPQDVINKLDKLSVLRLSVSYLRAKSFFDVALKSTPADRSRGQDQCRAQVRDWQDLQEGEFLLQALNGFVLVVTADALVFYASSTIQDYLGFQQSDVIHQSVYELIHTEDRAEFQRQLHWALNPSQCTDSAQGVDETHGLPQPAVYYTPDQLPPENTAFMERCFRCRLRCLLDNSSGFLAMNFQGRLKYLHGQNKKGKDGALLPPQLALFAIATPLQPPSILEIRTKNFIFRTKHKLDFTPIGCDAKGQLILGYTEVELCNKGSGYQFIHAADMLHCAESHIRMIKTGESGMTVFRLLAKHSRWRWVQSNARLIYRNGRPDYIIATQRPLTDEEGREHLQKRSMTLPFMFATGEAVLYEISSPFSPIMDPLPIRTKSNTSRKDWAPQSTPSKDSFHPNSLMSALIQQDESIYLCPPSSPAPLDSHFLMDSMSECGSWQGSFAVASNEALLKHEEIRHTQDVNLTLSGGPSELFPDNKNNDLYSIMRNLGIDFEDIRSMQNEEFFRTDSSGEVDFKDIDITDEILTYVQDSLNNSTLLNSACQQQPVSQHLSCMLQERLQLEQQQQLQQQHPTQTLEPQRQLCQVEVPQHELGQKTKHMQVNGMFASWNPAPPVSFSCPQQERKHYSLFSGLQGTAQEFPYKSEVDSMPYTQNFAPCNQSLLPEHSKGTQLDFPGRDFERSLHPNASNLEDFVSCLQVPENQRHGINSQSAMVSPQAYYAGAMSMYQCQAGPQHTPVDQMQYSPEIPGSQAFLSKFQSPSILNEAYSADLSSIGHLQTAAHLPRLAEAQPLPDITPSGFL
Sequence of Cytochrome P450 2D6 (P10635 whole entry): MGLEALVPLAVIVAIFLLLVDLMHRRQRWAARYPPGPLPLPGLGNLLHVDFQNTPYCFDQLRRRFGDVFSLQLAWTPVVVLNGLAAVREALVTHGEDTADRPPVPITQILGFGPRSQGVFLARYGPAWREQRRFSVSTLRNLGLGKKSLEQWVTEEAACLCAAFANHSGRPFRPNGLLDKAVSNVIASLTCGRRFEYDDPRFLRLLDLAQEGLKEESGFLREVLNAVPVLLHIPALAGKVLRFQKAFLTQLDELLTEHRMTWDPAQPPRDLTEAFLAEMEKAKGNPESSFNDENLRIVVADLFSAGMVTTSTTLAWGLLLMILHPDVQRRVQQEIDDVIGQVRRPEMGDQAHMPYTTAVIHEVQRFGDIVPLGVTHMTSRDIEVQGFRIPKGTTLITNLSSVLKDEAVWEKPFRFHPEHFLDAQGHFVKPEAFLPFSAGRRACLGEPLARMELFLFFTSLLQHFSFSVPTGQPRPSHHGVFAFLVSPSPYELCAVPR
Sequence of Nuclear receptor subfamily 1 group I member 2 (O75469 whole entry): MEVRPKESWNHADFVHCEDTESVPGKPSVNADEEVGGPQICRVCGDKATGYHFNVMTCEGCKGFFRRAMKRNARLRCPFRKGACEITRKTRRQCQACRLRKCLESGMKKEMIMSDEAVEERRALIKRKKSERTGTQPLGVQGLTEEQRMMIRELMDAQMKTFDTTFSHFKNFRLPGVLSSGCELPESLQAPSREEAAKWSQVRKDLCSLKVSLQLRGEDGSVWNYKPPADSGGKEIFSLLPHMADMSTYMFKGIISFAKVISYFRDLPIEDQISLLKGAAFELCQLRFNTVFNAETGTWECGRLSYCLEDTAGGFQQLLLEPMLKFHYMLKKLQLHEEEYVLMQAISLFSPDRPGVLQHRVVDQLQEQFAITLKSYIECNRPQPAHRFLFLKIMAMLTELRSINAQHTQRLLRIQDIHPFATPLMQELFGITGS
Sequence of Metabotropic glutamate receptor 8 (P70579 whole entry): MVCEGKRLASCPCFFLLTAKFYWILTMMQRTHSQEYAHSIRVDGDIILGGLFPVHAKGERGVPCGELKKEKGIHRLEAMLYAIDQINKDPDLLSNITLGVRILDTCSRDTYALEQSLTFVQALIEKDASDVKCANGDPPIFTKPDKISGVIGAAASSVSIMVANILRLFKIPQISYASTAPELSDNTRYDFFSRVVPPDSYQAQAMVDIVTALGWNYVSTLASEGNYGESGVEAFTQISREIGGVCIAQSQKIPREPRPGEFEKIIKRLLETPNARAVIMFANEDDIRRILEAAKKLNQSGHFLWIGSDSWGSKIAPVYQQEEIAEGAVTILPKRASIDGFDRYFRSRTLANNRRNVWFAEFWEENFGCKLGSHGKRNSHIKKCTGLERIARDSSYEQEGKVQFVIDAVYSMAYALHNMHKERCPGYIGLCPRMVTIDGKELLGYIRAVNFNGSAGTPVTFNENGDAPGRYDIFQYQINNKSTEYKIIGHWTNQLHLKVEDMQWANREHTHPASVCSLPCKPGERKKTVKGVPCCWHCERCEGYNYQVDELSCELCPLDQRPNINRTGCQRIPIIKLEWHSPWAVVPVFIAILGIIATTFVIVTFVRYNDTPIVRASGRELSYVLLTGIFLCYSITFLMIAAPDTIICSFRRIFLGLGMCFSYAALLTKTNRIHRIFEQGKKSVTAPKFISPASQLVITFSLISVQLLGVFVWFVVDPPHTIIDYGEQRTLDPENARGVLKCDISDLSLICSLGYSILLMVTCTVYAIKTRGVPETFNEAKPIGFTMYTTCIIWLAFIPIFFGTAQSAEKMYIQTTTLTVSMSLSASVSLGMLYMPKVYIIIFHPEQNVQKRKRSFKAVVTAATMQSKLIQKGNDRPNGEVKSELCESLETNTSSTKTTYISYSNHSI

AUC at 24 h [1]: 83.9 µM·h
AUC at 24 h [2]: 23.7 µM·h
Cmax [3]: 2050 nM
bioavailability [6]: 37.5%
clearance [7]: 31.6 mL/min/kg
bioavailability [8]: 100%
Cmax [9]: 1440 nM
half-life [10]: 1.05 h
Kp uu at 24 h [11]: 0.16
Kp at 24 h [12]: 0.78
bioavailability [13]: 79%
half-life [14]: 2.98 h
efflux ratio [15]: 1.3
Kp uu at 1 h [16]: 0.07
Kp at 24 h [17]: 1.51
Activity [18]: Not Active
Activity [19]: Not Active
Activity [20]: Not Active
IC50 [21]: > 30 µM
IC50 [22]: > 30 µM
CLint scaled at 1 µM [23]: 8.8 mL/min/kg
fraction unbound at 4 h [24]: 0.016
EC50 [29]: > 10 µM
EC50 [30]: > 10 µM
EC50 [31]: > 10 µM
Compound: FC(F)(F)c1nccc2cc(Nc3n[nH]c4ncccc34)ccc12
concentration [4]: 322 nM
minimal effective dose [5]: 1 mg/kg
Activity [25]: Non-Toxic
Activity [26]: Non-Toxic
inhibition at 10 µM [27]: < 50%
inhibition at 10 µM [28]: < 50%
